Here are results for 24 compounds from ChEMBL document CHEMBL4033772, “New Class of Antitrypanosomal Agents Based on Imidazopyridines” (ACS Med Chem Lett, 2017).

In brackets after ≈: the same amount, converted by molar mass.

The subject of one data set is Trypanosoma cruzi. The data set can be described thus: Antitrypanosomal activity against Trypanosoma cruzi Tulahuen amastigotes infected in mouse 3T3 cells after 6 days by beta galactosidase reporter asay. Format: functional, cell-based. To be noted: NIH3T3, 144 h.
For data set [1], the system named is Trypanosoma brucei brucei. The data set can be described thus: Antitrypanosomal activity against Trypanosoma brucei brucei BF427 after 48 hrs by Alamar Blue-based assay. Format: functional. To be noted: BF427, 48 h. (The colour change of resazurin is a common sign of viable cells or microbes.)
Data set [2] can be described thus: Cytotoxicity against human CRL8155 cells after 48 hrs by Alamar Blue-based assay. Format: cell-based. To be noted: CRL8155, 48 h. The gist of the method: (§1)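 Cytotoxicity tested against human lymphoblasts CRL-8155 and hepatocytes HepG2. Highest concentration tested was 50 µM.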
The subject of a further data set is HepG2. The data set can be described thus: Cytotoxicity against human HepG2 cells after 48 hrs by Alamar Blue-based assay. To be noted: HepG2, 48 h. Format: cell-based. The gist of the method:
as §1

The nature of data set [3]: Solubility of the compound in PBS at pH 6.5 at 50 uM after overnight incubation by LC-MS/MS method. The data set is classed as physicochemical. The gist of the method: (§2)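 Solubility measured at pH 7.4, 6.5 and 2.0.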
Data set [4] in a line: Protein binding in Swiss Webster mouse plasma assessed as drug recovery at 2 uM by LC-MS/MS analysis. Format: ADME, cell-free. To be noted: read-out: Drug recovery. In a few lines:
(§3)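 Plasma protein binding measured in 100% mouse plasma, giving % recovery and % fraction unbound. Propranolol control included in every experiment.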

Data set [5] can be described thus: Fraction unbound in Swiss Webster mouse plasma at 2 uM by LC-MS/MS analysis. The data set is classed as ADME, cell-free. The gist of the method: as §3
Data set [6] can be described thus: Half life in mouse liver microsomes by LC-MS/MS method. Format: ADME, microsome. The gist of the method: (§4)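 Incubation with mouse liver microsomes, run in duplicate. Testosterone and dextromethorphan included as controls in each assay.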
(Microsomes from liver hold many membrane-bound enzymes, among them those of drug oxidation.)

The test system of a further data set is Liver. The data set can be described thus: Stability of the compound in mouse liver microsomes assessed as compound remaining by LC-MS/MS method. Format: ADME, microsome. The gist of the method: as §4
Data set [7] in a line: Solubility of the compound in PBS at pH 7.4 at 50 uM after overnight incubation by LC-MS/MS method. The data set is classed as physicochemical. The gist of the method:
as §2

The nature of data set [8]: Solubility of the compound in HCl at pH 2.0 at 50 uM after overnight incubation by LC-MS/MS method. Format: physicochemical. The gist of the method: as §2

In general, EC50 refers to the concentration needed to bring the measured effect to its halfway point. Read a low EC50 as greater potency. As usually defined, the EC90 is the concentration at which the effect reaches the 90% level. A high value points to a need for much substance. Consider `O=C(Nc1ccn2cc(-c3ccc(F)c(F)c3)nc2c1)N1CCCCC1`, for which the EC50 was 2840 nM in the data set on Trypanosoma cruzi, 1200 nM in data set [1], 47.4 µM in [2] and more than 50 µM with HepG2. Also, the EC90 in the data set on Trypanosoma cruzi amounted to 4.4 µM; in [1] it was 1750 nM.
For the compound `Cc1noc(C)c1C(=O)Nc1ccn2cc(-c3ccc(F)c(F)c3)nc2c1`, the EC50 is 9060 nM in the data set on Trypanosoma cruzi, more than 20000 nM in data set [1], more than 50 µM in [2] and more than 50 µM in the data set on HepG2. Further, the EC90 in the data set on Trypanosoma cruzi is more than 20 µM; in [1] it was more than 20000 nM.
Take `CCN(CC)CCCC(C)Nc1c2ccc(Cl)cc2nc2ccc(OC)cc12` (stereo not given) [QUINACRINE]: in [2], the half-maximal effective concentration (EC50) worked out at 4.23 µM.
For `O=C(Nc1ccn2cc(-c3cccc(F)c3F)nc2c1)N1CCCCC1`, the concentration giving a half-maximal response (EC50) in the data set with Trypanosoma cruzi is 1000 nM; in [1] it was 720 nM; in [2], more than 50 µM; in the data set with HepG2 it was more than 50 µM. Also, the EC90 with Trypanosoma cruzi was 1.58 µM; in [1], 870 nM.
As usually defined, the solubility is how much of the substance goes into solution per volume. A higher solubility goes with a readily soluble substance. A word on the fraction unbound: it is free concentration divided by total concentration. Lower therefore signals little free substance. Consider `O=C(Nc1ccn2cc(-c3ccc(F)c(F)c3)nc2n1)N1CC[C@H](F)C1`, for which the EC50 in the data set with Trypanosoma cruzi is 2530 nM; in [1], more than 20000 nM; in data set [2], more than 50 µM; in the data set on HepG2, more than 50 µM. In addition, the EC90 was more than 20 µM in the data set on Trypanosoma cruzi and more than 20000 nM in data set [1]. In data set [3], the solubility at 50 µM stood at 42 µM (≈ 15.2 µg/mL). Also, the recovery at 2 µM in data set [4] was determined as 49%. Moreover, in data set [5], the unbound share (fraction unbound) at 2 µM was determined as 0.081.
Consider `O=C(Nc1ccn2cc(-c3ccccc3)nc2c1)N1CCCC1`, for which the 50% effective concentration (EC50) is 4460 nM in the data set with Trypanosoma cruzi, 2230 nM in [1], 36 µM in [2] and more than 50 µM with HepG2. The EC90 in the data set with Trypanosoma cruzi came out at 6.44 µM; in [1], 3270 nM.
Take `O=C(Nc1ccn2cc(-c3ccccc3)nc2c1)N1CC[C@H](F)C1`: the half-maximal effective concentration (EC50) was 1080 nM in the data set on Trypanosoma cruzi, 620 nM in data set [1], 44.6 µM in data set [2] and more than 50 µM in the data set with HepG2. Also, the concentration for an effect of 90% (EC90) in the data set on Trypanosoma cruzi is 1.73 µM; in data set [1], 770 nM.
On to `CC(C)NCC(O)COc1cccc2ccccc12` (stereo not given) [PROPRANOLOL], for which the recovery at 2 µM in data set [4] was 75.7%. In data set [5], this compound displayed a fraction unbound at 2 µM of 0.114.
For `N=C(N)c1ccc(OCCCCCOc2ccc(C(=N)N)cc2)cc1` [PENTAMIDINE], in data set [1], a half-maximal response (EC50) required 2.16 nM and the EC90 was 6.13 nM.
With `O=C(Nc1ccc2nc(-c3ccc(F)c(F)c3)cn2c1)N1CC[C@H](F)C1`, the EC50 in the data set with Trypanosoma cruzi is 9940 nM; in data set [1] it was more than 20000 nM; in data set [2], more than 50 µM; in the data set with HepG2, more than 50 µM. Besides, the EC90 in the data set with Trypanosoma cruzi is more than 20 µM; in data set [1] it was more than 20000 nM.
On to `O=C(Nc1ccn2cc(-c3ccccc3)nc2c1)N1CCCCC1`, for which the EC50 with Trypanosoma cruzi is 2750 nM; in data set [1], 2510 nM; in data set [2], more than 50 µM; in the data set with HepG2, more than 50 µM. The concentration for an effect of 90% (EC90) stood at 12.3 µM in the data set on Trypanosoma cruzi and 4200 nM in [1].
As for `O=C(Nc1ccn2cc(-c3cccc(F)c3)nc2c1)N1CCCCC1`, the EC50 in the data set on Trypanosoma cruzi is 3100 nM; in data set [1], 970 nM; in data set [2], more than 50 µM; in the data set with HepG2, more than 50 µM. For the same compound, the results for the EC90 (with Trypanosoma cruzi; in data set [1]) were 4.53 µM and 1480 nM, respectively.
Usually half-life stands for how long it takes for the measured level to halve. `C[C@]12CC[C@H]3[C@@H](CCC4=CC(=O)CC[C@@]43C)[C@@H]1CC[C@@H]2O` [TESTOSTERONE]: in data set [6], the half-life came out at 5.68 min.
`O=C(Nc1ccn2cc(-c3cccc(F)c3F)nc2c1)N1CCCC1`: the concentration giving a half-maximal response (EC50) with Trypanosoma cruzi is 1020 nM; in data set [1], 580 nM; in [2] it was more than 50 µM; with HepG2, more than 50 µM. Besides, the 90% effect concentration (EC90) in the data set on Trypanosoma cruzi is 1.61 µM; in data set [1], 2760 nM.
In data set [6], `COc1ccc2c(c1)[C@]13CCCC[C@@H]1[C@H](C2)N(C)CC3` [DEXTROMETHORPHAN] had a half-life of 1.11 min.
For the compound `O=C(Nc1ccn2cc(-c3ccc(F)c(F)c3)nc2c1)c1cccnc1Cl`, the EC50 in the data set on Trypanosoma cruzi was 7340 nM; in data set [1], more than 20000 nM; in data set [2] it was more than 50 µM; in the data set on HepG2, more than 50 µM. Further, the EC90 with Trypanosoma cruzi was more than 20 µM; in data set [1], more than 20000 nM.
As for `Cn1nc(C(C)(C)C)cc1C(=O)Nc1ccn2cc(-c3ccc(F)c(F)c3)nc2c1`, the EC50 in the data set with Trypanosoma cruzi was 570 nM; in data set [1] it was 710 nM; in data set [2], more than 50 µM; in the data set on HepG2, more than 50 µM. For the same compound, the EC90 in the data set with Trypanosoma cruzi was 1.52 µM; in data set [1] it was more than 20000 nM.
With `O=C(Nc1ccn2cc(-c3cccc(F)c3)nc2c1)N1CC[C@H](F)C1`, the half-maximal effective concentration (EC50) in the data set on Trypanosoma cruzi is 710 nM; in data set [1] it was 160 nM; in [2], 29.7 µM; in the data set on HepG2, more than 50 µM. The results for the concentration for an effect of 90% (EC90) (with Trypanosoma cruzi; in data set [1]) were 0.88 µM and 820 nM, respectively. In data set [6], the half-life is more than 60 min. In the data set with Liver, the Stability worked out at 84.5%. Further, the values for the solubility at 50 µM in data set [7], in data set [3] and in [8] were 49.7 µM (≈ 17 µg/mL), 43.8 µM (≈ 15 µg/mL) and 52 µM (≈ 17.8 µg/mL), respectively. Moreover, in data set [4], the recovery at 2 µM stood at 68.5%. The compound also gave a fraction unbound at 2 µM in [5] of 0.03.
Regarding `O=C(Nc1ccn2cc(-c3cccc(F)c3)nc2c1)N1CCCC1`, the concentration for a half-maximal effect (EC50) in the data set on Trypanosoma cruzi was 2950 nM; in [1], 730 nM; in data set [2] it was more than 50 µM; in the data set on HepG2 it was more than 50 µM. Also, the EC90 in the data set with Trypanosoma cruzi is 6.01 µM; in data set [1] it was 880 nM.
On to `O=C(Nc1ccn2cc(-c3nccs3)nc2c1)N1CC[C@H](F)C1`, for which the EC50 in the data set with Trypanosoma cruzi is more than 20000 nM; in data set [1] it was more than 20000 nM; in data set [2] it was more than 50 µM; with HepG2 it was more than 50 µM. The EC90 in the data set with Trypanosoma cruzi is more than 20 µM; in data set [1], more than 20000 nM.
Regarding `O=C(Nc1ccn2cc(-c3ccc(F)c(F)c3)nc2c1)c1cccnc1`, the EC50 in the data set with Trypanosoma cruzi is 6270 nM; in data set [1] it was 6300 nM; in data set [2] it was more than 50 µM; in the data set on HepG2 it was more than 50 µM. Moreover, the values for the EC90 (in the data set with Trypanosoma cruzi; in data set [1]) were more than 20 µM and more than 20000 nM, respectively.
With `O=C(Nc1ccn2cc(-c3cccs3)nc2c1)N1CC[C@H](F)C1`, the half-maximal effective concentration (EC50) in the data set on Trypanosoma cruzi was 2680 nM; in data set [1], 1000 nM; in data set [2], more than 50 µM; in the data set on HepG2 it was more than 50 µM. The concentration for an effect of 90% (EC90) with Trypanosoma cruzi came to 3.92 µM; in [1], 2670 nM.
For `Cn1nc(C(C)(C)C)cc1C(=O)Nc1cc2nc(-c3ccc(F)c(F)c3)cn2cn1`, the EC50 with Trypanosoma cruzi was 170 nM; in data set [1], 6990 nM; in data set [2], 14.5 µM; with HepG2, more than 50 µM. Moreover, the EC90 in the data set on Trypanosoma cruzi was 0.64 µM; in data set [1], more than 20000 nM. Further, the half-life in [6] is 60 min. Further, the Stability in the data set with Liver was 47.1%. Further, the solubility at 50 µM came to 2.7 µM (≈ 1.11 µg/mL) in data set [7], 7.6 µM (≈ 3.12 µg/mL) in data set [3] and 1.3 µM (≈ 0.534 µg/mL) in [8]. In addition, in data set [4], the recovery at 2 µM amounted to 73.3%. Further, the fraction unbound at 2 µM in data set [5] was found to be 0.007.
As to `O=C(Nc1ccn2cc(-c3cccc(F)c3F)nc2c1)N1CC[C@H](F)C1`, the EC50 is 940 nM in the data set with Trypanosoma cruzi, 180 nM in data set [1], more than 50 µM in data set [2] and more than 50 µM in the data set with HepG2. Besides, the concentration for an effect of 90% (EC90) was determined as 1.36 µM in the data set on Trypanosoma cruzi and 920 nM in data set [1]. In [6], this compound had a half-life of more than 60 min. The Stability in the data set with Liver came out at 86.3%. In addition, the solubility at 50 µM in data set [7] was found to be 6.4 µM (≈ 2.31 µg/mL); in [3], 6.8 µM (≈ 2.45 µg/mL); in data set [8], 53.1 µM (≈ 19.1 µg/mL). The recovery at 2 µM in [4] came to 68.4%. Moreover, the free fraction (fraction unbound) at 2 µM in [5] was determined as 0.026.
